# EBNA-1 inhibitor: blocks EBNA-1 binding to DNA; EBNA-1 DNA binding, fluorescence polarization; inhibition, % at 14.8 µM; 300,000 tested, 0.34% active; in the data active = inhibition above about 28%
# Apaf1 inhib: blocks human Apaf-1 apoptosome activity; O14727; reconstituted apoptosome caspase-3 activity, DEVD-Rh110 fluorescence; inhibition, % at 20 µM; 330,000 tested, 0.71% active; active = inhibition of at least 40% at 20 µM;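 also: plate controls were DMSO wells for no effect and DEVD-CHO caspase inhibitor wells for full effect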
#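 Material: cell-free apoptosome with Apaf-1, procaspase-3 and caspase-9; Buffer or medium: Hepes pH 7.5 with detergent and BSA; Reagent: cytochrome c trigger plus (Z-DEVD)2-Rh110 caspase-3 substrate; Times: compound with Apaf-1, dATP, procaspase-3 30 min, then 50 min reaction, room temperature; Technique: Rh110 fluorescence intensity.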
# procasp3 activ: procaspase-3 (human) activation | P42574 | recombinant procaspase-3 D3A, Ac-DEVD-pNA absorbance 405 nm | activation, % at 8.5 µM | 330,000 tested, 0.11% active | AID 463141;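 active = activation above the mean of all tested compounds plus 3 SD, cut at about 21% in these data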;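 also: 0% = DMSO alone and 100% = DMSO wells spiked with extra 5 µM PC-3 D3A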
#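 Assay system: Procaspase-3 D3A mutant, all three cleavage aspartates alanine. Buffer or medium: Zinc-free HEPES saline buffer with Triton X-100. Times: 1 h compound preincubation, 2 h substrate hydrolysis at 25 °C. Measured by: 405 nm absorbance of p-nitroaniline, reads at 0 and 120 min. Read-out basis: percent activation relative to control range. Replicates: singlicate.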
# GSTO1 inh: GSTO1 inhibition, counter-screen for RBBP9 inhibitors | P78417 | AID 1974 | inhibition, % at 5.96 µM | recombinant GSTO1, activity-based probe fluorescence polarization | 300,000 tested, 1.1% active;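 active = inhibition above the campaign mean inhibition plus 3 SD, cut at about 35% in these data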;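 also: 0% = GSTO1-1 with DMSO and 100% = wells lacking GSTO1-1 enzyme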
# ZTA DNA inh: counter-screen for EBNA-1 inhibitors: inhibitors of Epstein-Barr virus ZTA; ZTA-DNA binding, fluorescence polarization; AID 2234; inhibition, % at 11 µM; 320,000 tested, 0.15% active; P03206; in the data active = inhibition above about 33%
# proCasp7 act: counter-screen for procaspase-3 activators: activators of human procaspase-7. activation, % at 8.5 µM. AID 463210. 330,000 tested, 0.093% active. recombinant procaspase-7, Ac-DEVD-pNA absorbance 405 nm; D23A/D198A/D206A triple mutant, cannot self-cleave; scale: DMSO 0, 5 µM enzyme 100. P55210;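 active = percent activation above the screen-wide mean plus 3 SD, cut at about 25% in these data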
#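 Test system: Procaspase-7 triple mutant (PC-7 D3A). Also added: Ac-DEVD-pNA substrate, 400 µM as added. Schedule: 1 h enzyme–compound preincubation and 2 h substrate reaction, both 25 °C. Signal: p-Nitroaniline absorbance at 405 nm, read at 0 and 120 min. Control set: low DMSO alone, high DMSO plus 5 µM PC-7.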
# EBNA-1 confirm: EBNA-1 (EBV) inhibition, confirmation; shares compounds with EBNA-1 inhibitor; Recombinant EBNA-1 DBD, Cy5-DNA fluorescence polarization; inhibition, % at 14.8 µM; 830 tested, 35% active;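 active = mean inhibition across replicates above a set limit taken from the earlier primary screen, cut at about 28% in these data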;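 also: plate controls were EBNA-1 protein with DMSO for no effect and wells lacking EBNA-1 for full effect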
# ZTA DNA inh trip: blocks Epstein-Barr virus ZTA in triplicate, EBNA-1 counter-screen | shares compounds with EBNA-1 inhibitor | inhibition, % at 11.1 µM | Zta-ZRE DNA binding, Cy5 fluorescence polarization | 830 tested, under 10 active;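 active = mean inhibition over triplicates above a set limit taken from the primary EBNA-1 screen, cut at about 37% in these data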;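 also: purified full length Zta protein with Cy5 labeled ZRE DNA probe; 0% = Zta with DMSO and 100% = wells lacking Zta protein; inhibitors lower polarization by freeing the labeled DNA probe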
# * marks the source's active call; other numbers are inactive results; . = no result given. This is a sample that favours compounds with a hit; in the whole collection about 1.8% have one here.
SMILES,EBNA-1 inhibitor,Apaf1 inhib,procasp3 activ,GSTO1 inh,ZTA DNA inh,proCasp7 act,EBNA-1 confirm,ZTA DNA inh trip
CC1CCCN(C(=O)C(=O)c2cn(CC(=O)N3CCCCCC3)c3ccccc23)C1 (configuration not stated),-7,9,3,-4,12,-1,.,.
COc1ccc2[nH]c3nc(SCc4nnc(-c5ccc(C)cc5)o4)nnc3c2c1,55*,-2,2,0,3,-3,40*,6
COc1ccc(CC2(CO)CCN(Cc3ccc(NC(C)=O)cc3)CC2)cc1,46*,1,2,-3,4,6,0,5
CNCCNC[C@H](Cc1cccc2ccccc12)NCCc1ccccc1,.,30,-3,.,.,-7,.,.
CCC(C)c1ccccc1N1CC(C(=O)N2CCN(C(=O)c3ccco3)CC2)CC1=O (configuration not stated),.,18,0,.,-7,0,.,.
CCC(=O)N1CCN(c2ccccc2NC(=O)COc2ccc(C(C)C)cc2)CC1,73*,19,1,-16,13,5,3,2
O=C(Nc1ccc(Oc2ccc3c(c2)C(=O)N(c2ccc(O)cc2)C3=O)cc1)c1cccs1,28*,-9,0,-29,22,1,55*,13
COc1cc(C(=O)NNC(=S)NC(=O)/C=C/c2ccccc2)cc(OC)c1OC,77*,3,-7,-8,-4,-14,35*,4
O=S1(=O)CCOC[C@H](c2ccccc2)N1Cc1ccccc1F,4,5,4,-5,-2,-2,.,.
CCc1ccc2nc(NC(=O)Cn3cnc4ccccc4c3=O)sc2c1,7,-10,1,-5,14,-2,.,.
COc1cccc(-c2cc(=O)c3cc(NC(=O)c4ccc(N(C)C)cc4)ccc3[nH]2)c1,42*,5,8,12,0,-3,16,-2
Clc1ccc(-c2nsc(N3CCOCC3)n2)c(Cl)c1,-1,8,3,2,4,-1,.,.
CN(Cc1ccccc1)C(=O)c1nc[nH]c1C(=O)N(C)Cc1ccccc1,.,-5,5,.,-4,15,.,.
N#Cc1c2ncn(CC(=O)c3ccc(Br)cc3)c(=O)c2c2n1CCC2,29*,-15,8,11,8,-14,136*,5
O=C(NN=Cc1cc(Br)c(O)c(Br)c1)c1ccccc1NS(=O)(=O)c1cccs1,.,18,-6,.,.,1,.,.
O=C(Nc1ccc(NC(=O)c2ccccc2O)cc1)Nc1ccc(F)cc1F,38*,-2,7,-6,-8,-3,10,-9
CCN(CC)CCCN=C1N[C@@H](c2cccc(F)c2)C(C(=O)OC)=C(C)N1Cc1ccccc1,.,9,2,.,.,-1,.,.
O=C(Nc1cc(F)cc(F)c1)c1ccc(NCCc2ccccc2)c([N+](=O)[O-])c1,74*,-4,5,2,11,-7,5,7
COc1ccc(NC(=S)Nc2ccc3nc(C)c(C)nc3c2)cc1,-1,4,-9,-1,1,-7,.,.
Cc1ccc(S(=O)(=O)N(C(=N)N)c2nc(N(C)C)nc(N(C)C)n2)cc1,31*,3,3,1,6,4,5,5
CCOc1ccc(OCC)c(NC(=O)C2CCN(c3cnccn3)CC2)c1,17,2,2,1,10,-4,.,.
CCN1CCN(c2nc3c(C)cccn3c(=O)c2C=C(C#N)C#N)CC1,.,4,.,.,.,.,.,.
COc1ccc(N=Cc2c(O)n(-c3ccc(OC)cc3)c(=O)c3ccccc23)cc1,65*,-3,9,0,9,1,56*,8
O=C(/C=C/c1ccc([N+](=O)[O-])cc1)c1ccco1,-4,-11,-1,3,-11,10,.,.
COc1ccc(CNC(=S)N2CCN(S(=O)(=O)c3cccc(F)c3)CC2)cc1,40*,-2,6,-7,2,5,73*,7
SMILES,EBNA-1 inhibitor,Apaf1 inhib,procasp3 activ,GSTO1 inh,ZTA DNA inh,proCasp7 act,EBNA-1 confirm,ZTA DNA inh trip
O=C(O)c1cccc(N2C(=O)c3cccc4cccc(c34)C2=O)c1,.,8,.,.,.,.,.,.
N#Cc1c(NC(=O)C2CC(c3ccccc3Cl)=NO2)sc2c1CCC2 (configuration not stated),-7,0,0,-6,-1,2,.,.
COc1ccc(CNC(=O)Nc2ccc(C)cc2C)cc1,63*,-1,0,17,0,6,28*,-1
COc1ccc(NC(=O)c2ccc(C(=O)Nc3ccc(OC)cc3OC)cc2)c(OC)c1,56*,-5,0,6,-7,-10,51*,10
O=C(NCCCn1ccnc1)c1cc(Cl)cc(Cl)c1,2,-106,16,-3,-2,9,.,.
Cc1ccc(C(=O)CSc2nnc(CNc3ccc(C)cc3C)o2)cc1,31*,11,1,13,-10,-2,1,-7
c1ccc(-c2cn(C[C@H]3CC[C@H](Cn4cc(-c5ccccn5)nn4)O3)nn2)nc1,3,5,1,1,-26,4,.,.
CCOC(=O)N1CCN(S(=O)(=O)c2ccc(F)c(C(=O)Nc3cccc(Cl)c3C)c2)CC1,81*,7,-6,-4,-8,5,12,-2
O=C(/C=C/c1ccc(NC(=O)c2ccccc2-c2ccccc2C(=O)O)cc1)c1ccccc1,3,22,-5,-50,41*,-11,.,.
O=C(Nc1ccc2oc(-c3ccc4ccccc4c3)nc2c1)c1ccc2c(c1)OCCO2,31*,0,-7,-17,12,16,25,9
CCCCCC(=O)N/N=C/c1ccc([N+](=O)[O-])o1,-11,6,5,9,6,-6,.,.
CCOC(=O)N1CCN(S(=O)(=O)c2ccc(C(=O)N(CCN(C)C)c3nc4ccc(CC)cc4s3)cc2)CC1,-3,4,6,0,4,-1,.,.
COC(=O)/C=C1\SC(=Nc2ccccc2)NC1=O,-8,-6,5,4,-6,-3,.,.
O=C1/C(=C\c2ccc(O)cc2)SC(=S)N1c1cccnc1,31*,-14,-8,2,7,-21,21,11
Cn1c2ccccc2c(=O)c2cc(C#Cc3ccccn3)ccc21,3,29,-6,-8,3,1,.,.

# High-throughput results: PubChem BioAssay, several laboratories
